We go through 2 molecules from ChEMBL document CHEMBL5149984, “Discovery of HN37 as a Potent and Chemically Stable Antiepileptic Drug Candidate” (J Med Chem, 2021).

One series deals with CHO. The series can be described thus: Agonist activity at rat KCNQ3 A278T mutant expressed in CHO cells assessed as amplitude change of outward current at 10 uM by patch clamp method. To be noted: filed as agonist. The series is classed as cell-based. In a few lines:
(§1)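 Whole-cell patch clamp at room temperature on CHO cells (DMEM/F12, 10% FBS) transiently co-transfected with EGFP and hKCNQ1, rKCNQ2, rKCNQ3 A278T, hKCNQ4 or hKCNQ5; KCNQ2/3 at 1:1 cDNA ratio. Pipette solution 145 mM KCl, 5 mM MgATP, pH 7.3; bath 140 mM NaCl, 5 mM KCl, pH 7.4, under perfusion. V1/2 from Boltzmann fits; I/I0 is current amplitude with versus without compound; n = 4−6.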

A short description of series [1]: Metabolic stability in dog liver microsomes assessed as half life. Type of series: ADME, Canis lupus familiaris, Microsome.
A further series concerns the target CYP2C8 (Homo sapiens, UniProt P10632). Put plainly: Ratio of IC50 for human liver microsome CYP2C8 in absence of NADPH to IC50 for human liver microsome CYP2C8 in presence of NADPH. To be noted: liver microsomes, read-out: Ratio IC50. On the technique in general: Liver microsomes are vesicles of endoplasmic reticulum, rich in cytochrome P450 enzymes.
Series [2] in a line: Tmax in Kunming mouse brain at 5 mg/kg, po measured upto 24 hrs by LC-MS/MS method. The series is classed as ADME, organism-based. In a few lines:
(§2)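 Male KM mice (18–24 g), fasted 12 h before and 2 h after dosing, n = 3 per time point. Oral dose in 5% DMSO/5% Tween 80/90% saline; i.v. dose is that formulation diluted in saline with 1% Tween 80. Blood sampled 0.25–24 h after oral dosing, 0.083–24 h after i.v.; whole brain taken after oral dosing. Acetonitrile extraction with internal standard, LC-MS/MS.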

Series [3] can be described thus: Tmax in Kunming mouse plasma at 5 mg/kg, po measured upto 24 hrs by LC-MS/MS method. Type of series: ADME, organism-based. In a few lines: as §2
For the next series, the target named is CYP2B6 (Homo sapiens, UniProt P20813). Put plainly: Ratio of IC50 for human liver microsome CYP2B6 in absence of NADPH to IC50 for human liver microsome CYP2B6 in presence of NADPH. The conditions noted are these: liver microsomes, read-out: Ratio IC50.
Series [4] deals with T1, Potassium voltage-gated channel subfamily KQT member 1 (Homo sapiens, UniProt P51787).
T1 sequence (P51787 whole entry): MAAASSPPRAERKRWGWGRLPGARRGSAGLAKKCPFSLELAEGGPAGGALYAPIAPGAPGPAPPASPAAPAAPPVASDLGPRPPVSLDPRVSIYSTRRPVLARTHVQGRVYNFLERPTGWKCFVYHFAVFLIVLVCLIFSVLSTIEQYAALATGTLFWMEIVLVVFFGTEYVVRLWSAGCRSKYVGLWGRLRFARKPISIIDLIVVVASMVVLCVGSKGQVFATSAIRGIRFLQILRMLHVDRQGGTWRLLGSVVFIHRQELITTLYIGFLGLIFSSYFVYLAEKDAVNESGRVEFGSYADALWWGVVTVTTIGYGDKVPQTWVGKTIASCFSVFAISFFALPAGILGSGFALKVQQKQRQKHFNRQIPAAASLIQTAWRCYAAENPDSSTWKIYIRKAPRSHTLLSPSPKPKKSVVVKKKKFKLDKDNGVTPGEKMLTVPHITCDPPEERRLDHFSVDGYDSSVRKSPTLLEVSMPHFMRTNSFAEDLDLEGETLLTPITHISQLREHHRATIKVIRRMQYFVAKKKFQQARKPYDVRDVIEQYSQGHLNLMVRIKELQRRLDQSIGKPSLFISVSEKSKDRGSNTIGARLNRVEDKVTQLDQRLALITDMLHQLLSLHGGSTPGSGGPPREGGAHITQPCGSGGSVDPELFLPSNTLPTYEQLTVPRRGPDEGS
The series can be described thus: Agonist activity at human KCNQ1 channel expressed in CHO cells assessed as shift of half voltage of maximal activation at 0.1 uM by patch clamp method. The series is classed as cell-based. The gist of the method: as §1

Series [5] is described as follows: Ratio of AUC(0 to t) in Kunming mouse brain to plasma at 5 mg/kg, po measured upto 24 hrs by LC-MS/MS method. The series is classed as ADME, organism-based. The conditions noted are these: brain and plasma. In a few lines:
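Male KM mice (18−24 g) fasted 12 h before and 2 h after dosing, given 5 mg/kg orally in 5% DMSO/5% Tween 80/90% normal saline (n = 3 per time point). Aortic blood taken at 0.25–24 h and whole brain collected. Acetonitrile extraction with internal standard, then LC−MS/MS. Bioavailability calculated against the 2 mg/kg i.v. arm.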

A further series concerns the target CYP2D6 (Homo sapiens, UniProt P10635). The series can be described thus: Ratio of IC50 for human liver microsome CYP2D6 in absence of NADPH to IC50 for human liver microsome CYP2D6 in presence of NADPH. The conditions noted are these: liver microsomes, read-out: Ratio IC50.
Series [6] addresses Potassium voltage-gated channel subfamily KQT member 5 (Homo sapiens) (UniProt Q9NR82). Put plainly: Agonist activity at human KCNQ5 channel expressed in CHO cells assessed as shift of half voltage of maximal activation at 0.1 uM by patch clamp method. The series is classed as cell-based. To be noted: filed as agonist. The gist of the method:
as §1
A general note: In patch-clamp work, channel activity is measured electrically.

The nature of series [7]: Tmax in Sprague-Dawley rat at 6 mg/kg, po measured upto 24 hrs by LC-MS/MS method. Type of series: ADME, organism-based. To be noted: in vivo. In a few lines:
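Male SD rats (180–220 g) dosed orally at 2, 6 and 20 mg/kg, handled like the mice: fasting, 5% DMSO/5% Tween 80/saline vehicle, acetonitrile extraction, LC-MS/MS of plasma. In a separate set at 6 mg/kg p.o., blood and brain were sampled together.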

The target in the next series is CYP3A4 (Homo sapiens, UniProt P08684). Put plainly: Ratio of IC50 for human liver microsome CYP3A4 using midazolam as substrate in absence of NADPH to IC50 for human liver microsome CYP3A4 using midazolam as substrate in presence of NADPH. The conditions noted are these: liver microsomes, probe midazolam, read-out: Ratio IC50. The gist of the method:
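Human liver microsomes preincubated 0.5 h with 0.10−50 μM compound, with or without NADPH, then CYP-specific probe substrates added (CYP3A4 with midazolam 1′-hydroxylation and with testosterone 6β-hydroxylation). Metabolites quantified by LC−MS/MS; % activity remaining computed against no-compound control. IC50 fitted by Probit model; ratio = IC50(−NADPH)/IC50(+NADPH).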

A further series deals with Mus musculus. Put plainly: Anticonvulsant activity in MES induced Kunming mouse model of seizure at 2.5 mg/kg, po after 0.25 to 2 hr. The conditions noted are these: time 0.25-2 hrs. Type of series: functional. The gist of the method:
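MES test in male KM mice. Compounds freshly suspended in 0.5% CMC-Na and given by gavage at 20 mL/kg; 160 V stimulus through ear clips. Protection scored as absence of hindlimb tonic extension; time course at 0.25, 0.5, 1 and 2 h, otherwise tested at 1 h. ED50 from dose−response by nonlinear regression; Fisher's exact test versus vehicle.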

The target in another series is CYP2C9 (Homo sapiens, UniProt P11712). The series can be described thus: Ratio of IC50 for human liver microsome CYP2C9 in absence of NADPH to IC50 for human liver microsome CYP2C9 in presence of NADPH. The conditions noted are these: liver microsomes, read-out: Ratio IC50.
A short description of series [8]: Cmax in Sprague-Dawley rat brain at 6 mg/kg, po measured upto 24 hrs by LC-MS/MS method. Further details: time < 24 hrs, dose 6 mg/kg, route po. Type of series: ADME, organism-based. The gist of the method: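 Male SD rats (180−220 g) given single oral doses of 2, 6 and 20 mg/kg; handled as in the mouse PK study (fasted 12 h before and 2 h after dosing, 5% DMSO/5% Tween 80/90% saline formulation). In a separate 6 mg/kg p.o. set, blood and brain were sampled together. Plasma and brain levels by LC−MS/MS.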

A value given as a limit tells only on which side of the number the result lay.

One may read the half-life as how long it takes for the measured level to halve. The term Tmax denotes the time at which the peak concentration occurs. For orientation: Kp means the ratio of the level in a tissue or fluid to that in plasma or blood. Broadly, the Cmax is the highest concentration seen after dosing.

Sequence of CYP3A4 (P08684 whole entry): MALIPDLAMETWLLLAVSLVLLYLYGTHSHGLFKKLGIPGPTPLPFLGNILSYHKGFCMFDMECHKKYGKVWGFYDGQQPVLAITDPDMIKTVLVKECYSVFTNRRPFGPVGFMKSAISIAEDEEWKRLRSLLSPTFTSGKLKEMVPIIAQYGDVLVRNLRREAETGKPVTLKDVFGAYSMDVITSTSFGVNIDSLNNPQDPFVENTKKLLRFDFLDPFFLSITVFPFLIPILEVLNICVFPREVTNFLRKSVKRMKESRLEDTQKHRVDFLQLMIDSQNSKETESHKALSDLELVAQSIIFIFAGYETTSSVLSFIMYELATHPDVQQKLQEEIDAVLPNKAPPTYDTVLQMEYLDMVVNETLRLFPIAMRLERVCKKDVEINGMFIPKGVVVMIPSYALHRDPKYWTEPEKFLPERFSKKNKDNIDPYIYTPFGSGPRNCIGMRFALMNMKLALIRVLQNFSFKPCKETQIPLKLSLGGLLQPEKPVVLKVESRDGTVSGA
Sequence of CYP2C8 (P10632 whole entry): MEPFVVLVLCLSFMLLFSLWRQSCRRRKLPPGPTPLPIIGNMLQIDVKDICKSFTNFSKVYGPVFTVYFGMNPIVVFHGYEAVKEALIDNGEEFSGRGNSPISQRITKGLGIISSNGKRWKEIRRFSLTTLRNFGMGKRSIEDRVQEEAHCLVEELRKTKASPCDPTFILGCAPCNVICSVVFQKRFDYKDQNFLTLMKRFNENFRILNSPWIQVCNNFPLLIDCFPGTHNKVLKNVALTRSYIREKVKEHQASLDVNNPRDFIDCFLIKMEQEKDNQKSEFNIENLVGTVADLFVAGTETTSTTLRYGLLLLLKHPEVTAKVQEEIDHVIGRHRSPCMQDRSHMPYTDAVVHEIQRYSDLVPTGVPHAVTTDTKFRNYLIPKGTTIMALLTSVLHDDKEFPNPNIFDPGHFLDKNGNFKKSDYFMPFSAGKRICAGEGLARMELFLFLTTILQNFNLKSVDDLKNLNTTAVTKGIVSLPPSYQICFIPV
Sequence of CYP2C9 (P11712 whole entry): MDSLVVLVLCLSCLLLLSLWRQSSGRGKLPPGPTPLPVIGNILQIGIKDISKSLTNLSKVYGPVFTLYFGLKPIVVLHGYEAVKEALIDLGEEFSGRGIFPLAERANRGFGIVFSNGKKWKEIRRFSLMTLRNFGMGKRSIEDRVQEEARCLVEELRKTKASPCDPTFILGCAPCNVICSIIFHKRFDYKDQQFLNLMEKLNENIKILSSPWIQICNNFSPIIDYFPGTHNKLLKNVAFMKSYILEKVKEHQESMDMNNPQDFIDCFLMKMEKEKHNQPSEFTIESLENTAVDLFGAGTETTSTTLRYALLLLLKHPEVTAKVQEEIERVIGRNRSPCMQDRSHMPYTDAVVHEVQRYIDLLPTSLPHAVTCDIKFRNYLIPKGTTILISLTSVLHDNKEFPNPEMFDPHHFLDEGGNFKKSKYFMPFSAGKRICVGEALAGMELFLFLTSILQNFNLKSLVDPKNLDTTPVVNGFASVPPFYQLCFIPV
Sequence of CYP2D6 (P10635 whole entry): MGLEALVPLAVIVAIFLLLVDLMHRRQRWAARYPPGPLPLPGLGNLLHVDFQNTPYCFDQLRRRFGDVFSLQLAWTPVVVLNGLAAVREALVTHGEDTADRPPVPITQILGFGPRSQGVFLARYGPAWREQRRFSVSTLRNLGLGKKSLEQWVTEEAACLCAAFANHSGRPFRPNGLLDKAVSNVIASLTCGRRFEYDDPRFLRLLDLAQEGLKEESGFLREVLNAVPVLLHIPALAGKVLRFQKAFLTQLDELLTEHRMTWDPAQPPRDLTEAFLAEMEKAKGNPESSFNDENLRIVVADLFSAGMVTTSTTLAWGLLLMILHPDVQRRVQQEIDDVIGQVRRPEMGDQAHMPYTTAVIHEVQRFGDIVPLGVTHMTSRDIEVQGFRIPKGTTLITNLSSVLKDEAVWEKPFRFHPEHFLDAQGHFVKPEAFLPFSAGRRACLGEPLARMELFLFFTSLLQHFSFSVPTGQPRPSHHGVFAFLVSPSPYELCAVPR
Sequence of Potassium voltage-gated channel subfamily KQT member 5 (Homo sapiens) (Q9NR82 whole entry): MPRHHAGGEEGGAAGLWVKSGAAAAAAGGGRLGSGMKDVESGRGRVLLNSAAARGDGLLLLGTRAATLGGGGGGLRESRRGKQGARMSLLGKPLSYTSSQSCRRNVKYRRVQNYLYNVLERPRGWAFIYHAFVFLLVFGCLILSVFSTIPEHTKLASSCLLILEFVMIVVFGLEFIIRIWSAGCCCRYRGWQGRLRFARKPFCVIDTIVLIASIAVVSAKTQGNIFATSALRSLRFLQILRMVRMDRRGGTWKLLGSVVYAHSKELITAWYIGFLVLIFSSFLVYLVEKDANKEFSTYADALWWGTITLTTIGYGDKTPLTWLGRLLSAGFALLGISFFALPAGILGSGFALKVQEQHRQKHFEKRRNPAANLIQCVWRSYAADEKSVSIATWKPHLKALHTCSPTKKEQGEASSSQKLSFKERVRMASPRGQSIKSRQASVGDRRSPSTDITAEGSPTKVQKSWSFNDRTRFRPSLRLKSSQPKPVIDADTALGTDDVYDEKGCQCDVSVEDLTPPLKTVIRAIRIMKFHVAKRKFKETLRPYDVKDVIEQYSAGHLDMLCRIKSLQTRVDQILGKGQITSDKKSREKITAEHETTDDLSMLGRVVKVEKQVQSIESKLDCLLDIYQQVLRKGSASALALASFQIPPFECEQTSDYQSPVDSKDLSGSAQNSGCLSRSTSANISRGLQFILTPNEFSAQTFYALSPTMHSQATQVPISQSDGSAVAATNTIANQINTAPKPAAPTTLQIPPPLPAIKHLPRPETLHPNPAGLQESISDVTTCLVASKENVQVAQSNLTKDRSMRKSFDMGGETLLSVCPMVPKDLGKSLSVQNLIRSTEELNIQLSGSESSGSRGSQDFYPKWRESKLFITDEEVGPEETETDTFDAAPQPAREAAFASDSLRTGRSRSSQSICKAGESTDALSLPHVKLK
Sequence of CYP2B6 (P20813 whole entry): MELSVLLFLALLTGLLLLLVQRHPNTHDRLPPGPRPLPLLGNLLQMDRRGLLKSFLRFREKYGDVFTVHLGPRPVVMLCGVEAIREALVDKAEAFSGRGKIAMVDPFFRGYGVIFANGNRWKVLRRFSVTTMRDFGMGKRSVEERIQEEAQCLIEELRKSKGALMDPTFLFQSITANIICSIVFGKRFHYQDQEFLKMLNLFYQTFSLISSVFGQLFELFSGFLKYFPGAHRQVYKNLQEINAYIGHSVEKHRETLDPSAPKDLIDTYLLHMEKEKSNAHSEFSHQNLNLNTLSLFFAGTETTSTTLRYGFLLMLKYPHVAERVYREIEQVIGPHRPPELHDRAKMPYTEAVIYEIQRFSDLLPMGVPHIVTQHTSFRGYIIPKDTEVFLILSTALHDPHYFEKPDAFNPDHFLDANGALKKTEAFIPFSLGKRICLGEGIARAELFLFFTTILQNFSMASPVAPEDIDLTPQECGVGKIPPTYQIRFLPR

As for `CCOC(=O)Nc1ccc(NCc2ccc(F)cc2)cc1N` [EZOGABINE], the Activity in the series on CHO stood at 2.46.

For the molecule `C#CCN(Cc1ccc(F)cc1)c1cc(C)c(NC(=O)OC)c(C)c1`, the half-life in [1] was 35.5 min. The IC50 shift is above 1.5 on CYP2C8; above 1.5 at CYP2B6; below 1.5 at CYP2D6; below 1.5 at CYP3A4; below 1.5 on CYP2C9. The Tmax in [2] stood at 15 min; in [3], 15 min; in series [7], 40.2 min. The Activity was -5.47 mV in [4], -9.03 mV in series [6] and 40% with Mus musculus. Further, the Kp at 24 h in series [5] came to 2.23. In [8], this molecule displayed a peak concentration (Cmax) of 578 ng/mL.
